Screens (PubChem)
NALP1 inh – blocks the NALP1 inflammasome reconstituted in yeast; S. cerevisiae NALP1/ASC/caspase-1 growth, X-gal OD620, 72 h; inhibition, % at 10 µM; 280,000 tested, 0.61% active; in the data active = inhibition mostly above about 24%, no sharp cut-off; inactive = mostly below about 32%
DNA FID counter – counter-screen for HCV NS3 helicase inhibitors: DNA intercalator displacement. inhibition, % at 7.9 µM. AID 1845. 290,000 tested, 0.17% active. DNA fluorescent intercalator displacement, fluorescence; in the data active = inhibition above about 37%;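 note: 0% = vehicle and 100% = reference compound; higher means more ethidium bromide displaced from hairpin DNA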
SUMO HTRF inh – SUMOylation inhibition; P63279; HTRF SUMOylation assay, SAE1/SAE2 + UBC9, in vitro; inhibition, % at 35 µM; 290,000 tested, 0.36% active; AID 2006; in the data active = inhibition above about 50%, passing the limit was not always enough
Target sequence (P63279 whole entry, looked up): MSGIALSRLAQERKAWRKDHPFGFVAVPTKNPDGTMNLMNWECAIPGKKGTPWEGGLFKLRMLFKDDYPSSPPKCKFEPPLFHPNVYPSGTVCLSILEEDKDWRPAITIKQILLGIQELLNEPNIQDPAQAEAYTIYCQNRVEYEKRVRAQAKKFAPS
VIM-2 inhibitor – inhibitors of Pseudomonas aeruginosa VIM-2 metallo-beta-lactamase; purified VIM-2, nitrocefin hydrolysis, epi-absorbance fluorescence; inhibition, % at 5.6 µM; 290,000 tested, 0.89% active; AID 1527;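 active = inhibition above the mean of all tested compounds plus 3 SD, cutoff set per screening run, cut at about 7.5% in these data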;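 note: red hydrolysis product quenches plate fluorescence so inhibitors raise well fluorescence; 0% = enzyme with DMSO and 100% = DMSO without enzyme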
IMP-1 inhibitor – blocks Pseudomonas aeruginosa IMP-1 metallo-beta-lactamase. AID 1556. inhibition, % at 5.6 µM. 290,000 tested, 0.45% active. purified IMP-1, nitrocefin hydrolysis, epi-absorbance fluorescence;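 active = inhibition above the mean plus 3 SD of all compounds in the same screening run, cut at about 4.5% in these data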;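 note: 0% = IMP-1 with DMSO and 100% = DMSO wells lacking enzyme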
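System: purified recombinant IMP-1 beta-lactamase. Medium: Zinc- and detergent-supplemented HEPES buffer, pH 7.1. Compound: one 5.6 µM dose […]. Schedule: 15 min preincubation plus 25 min reaction at 25 °C. Technique: Epi-absorbance fluorescence, 480 nm excitation, 530 nm emission.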
Mot1-301 SUMO – blocks SUMOylation pathway, rescuing yeast Mot1-301 growth; S. cerevisiae Mot1-301 growth rescue, ATP luminescence, 38.5C; percent above DMSO median, 100 means doubled; growth rescue, % at 18.8 µM; 320,000 tested, 1% active;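 active = every valid replicate shows activation above 250% relative to neutral control wells; inactive = the rest, any valid replicate at or below 250%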;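 note: OY570 slx delta 5 strain wells were the positive control but not used for scaling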
Mot1 SUMO dose – SUMO pathway inhibitors in yeast Mot1-301 growth | S. cerevisiae Mot1-301 galactose growth, ATP luminescence, 24 h; -100 = growth of slx-deleted rescue strain | 2,300 tested, under 10 active | AID 493004 | shares compounds with Mot1-301 SUMO | growth activity, percent, % at 42 µM;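 active = Signal drops as the depositor expects, and the fitted half-maximal dose is no more than ten times the top valid tested dose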;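 note: more negative values mean stronger growth rescue toward the control strain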
The depositor's hits bear a star; . = not tested or not shown; + = active, no number; [ ] = another dose, or the depositor's remark. Compounds with a hit are over-represented: about 2.9% of the library has one in this group of screens.

SMILES	NALP1 inh	DNA FID counter	SUMO HTRF inh	VIM-2 inhibitor	IMP-1 inhibitor	Mot1-301 SUMO	Mot1 SUMO dose
COc1ccc(S(=O)(=O)Nc2ccc(Oc3ccsc3C(=O)O)cc2)cc1	5.7	-20.2	3.6	2.8	-1.7	-8.1	.
CCc1nc(OCc2ccccc2)c2sc3nc4c(cc3c2n1)COC(C)(C)C4	3.9	-1.6	-7.5	-1.5	-0.5	.	.
Clc1ccc(CNCc2cccs2)cc1Cl	43.2	-2.3	-1.6	-5.2	-3.6	362.8*	0.7
O=C(Nc1ccccn1)c1ccc(CN(c2ccccc2)S(=O)(=O)c2ccccc2)cc1	-15.7	-10.3	1.7	-0.8	-3.4	504.8*	0.3
CC1(C)Cc2c(cnn2-c2ccc(F)cc2)C(NC(=O)CCCN2CCCCC2=O)C1 (centres undefined)	-8.0	-44.5	-10.6	-0.1	-2.3	523.1*	0.2
CC1(C)CC[C@]2(CO)[C@@H](O)C[C@]3(C)C(=CCC4[C@@]5(C)CC[C@H](O)C(C)(C)C5CC[C@]43C)[C@@H]2C1 (some centres undefined)	.	.	.	.	.	-1.7	.
O=C1CCC(/C=C/c2ccccc2)=NN1Cc1ccc(Cl)c(Cl)c1	-4.6	-5.1	-9.3	-1.4	1.6	659.1*	0.5
CNC(=O)COC(=O)c1cc(-c2ccco2)nc2ccccc12	-5.8	0.1	62.8*	-1.6	-1.8	+	-0.1
NC(=O)C1CCN(C2=C(NS(=O)(=O)c3ccc(Br)cc3)C(=O)c3ccccc3C2=O)CC1	-5.9	2.3	19.0	5.5	-0.8	-7.2	.
Cc1cccc(Cn2c(C(=O)OC(C)C)cc3c2ccn3C)c1	14.0	-18.3	12.1	-1.7	-5.0	+	0.8
O=C1NC(c2ccccc2)(C(F)(F)F)SC2=NCCCN12 (centres undefined)	-3.1	-8.4	11.0	7.4	-5.3	22.7	.
O=C(CCc1nc2sc3c(c2c(=O)[nH]1)CCCC3)N1CCN(c2ccccc2)CC1	.	.	.	.	.	772.0*	0.5
Cc1ccc(NC(=O)Cn2nnc(C(=O)NCc3ccc4c(c3)OCO4)c2N)cc1	11.6	-15.3	24.9	-4.8	0.0	549.8*	0.1
Cc1cc(O)c(/C=N/Nc2cccc(Cl)c2)c(=O)o1	6.1	1.2	-9.3	-0.8	-0.2	416.0*	-0.3
CSCCC(NC(=O)c1ccccc1)C(=O)NNC(=O)c1csc(N2CCOCC2)n1 (centres undefined)	19.4	-22.2	5.0	-3.5	-4.2	4.2	.
CCc1ccc(S(=O)(=O)NCc2cccnc2)cc1	13.9	-10.9	5.3	2.3	1.6	571.4*	-0.6
CCNC(=S)Nc1ccc(C)c(S(=O)(=O)Nc2ccccc2OC)c1	5.3	-8.5	1.6	0.9	-0.2	398.3*	-0.6
CCOC(=O)c1cc2c(=O)n3cccc(C)c3nc2n(Cc2ccccc2Cl)c1=N	24.6	.	44.0	.	.	.	.
FC(F)(F)c1cnc(Oc2ccccc2-c2nnco2)c(Cl)c1	9.0	-7.6	-2.6	-6.0	-5.8	3.4	.
CCOc1ccccc1NC(=O)CN1CCC(NC(=O)Nc2ccccc2)CC1	1.4	-14.6	1.7	-0.4	-3.1	200.9	.
COCc1ccc(CN2CCC(n3nccc3NC(=O)C(OC)c3ccccc3)CC2)o1 (centres undefined)	1.7	-3.2	-12.9	0.1	-1.1	1.3	.
CCn1ncc(Br)c1C(=O)Nc1ccc(OC(F)(F)F)cc1	1.8	-11.6	-18.7	-1.3	-1.9	450.7*	-0.7
O=C(NC1CCc2ccccc21)c1cc(COc2ccc(F)cc2F)on1 (centres undefined)	-5.9	-5.3	-10.6	3.2	-0.2	396.1*	0.1
COc1ccc(C(=O)O)cc1S(=O)(=O)N(CCc1ccccc1)Cc1ccccc1	4.6	-32.2	12.3	-0.4	-1.3	-2.8	.
O=C(O)CCC(NC(=O)c1ccc(Cl)cc1)C(=O)O (centres undefined)	-3.2	3.7	-10.6	2.1	-3.0	+	0.1
SMILES	NALP1 inh	DNA FID counter	SUMO HTRF inh	VIM-2 inhibitor	IMP-1 inhibitor	Mot1-301 SUMO	Mot1 SUMO dose
CC(C)(C)c1ccc(S(=O)(=O)/N=C2\C=C(NS(=O)(=O)c3ccccc3)C(=O)c3ccccc32)cc1	10.8	25.2	33.4	-5.0	-4.8	591.4	.
CN(C)S(=O)(=O)c1cccc(NC(=O)CSc2nnnn2-c2ccccc2)c1	-10.6	-12.5	-12.9	-4.1	-4.7	2.1	.
CN1/C(=C\C(=O)COC(=O)c2ccc([N+](=O)[O-])o2)C(C)(C)c2ccccc21	-3.1	1.3	4.3	0.0	-0.3	428.2*	-1.0
CCN(CC)C(=O)c1[nH]cnc1C(=O)N[C@@H](Cc1ccccc1)C(=O)OCc1ccccc1	-13.9	-35.5	-3.0	-4.6	-2.2	-9.2	.
c1ccc2c(c1)[nH]c1c(N3CCN(C4CCCCC4)CC3)ncnc12	.	24.3	.	4.3	-1.2	739.1*	-1.4
CCCc1ccc(S(=O)(=O)NCCc2ccncc2)cc1	-9.6	-9.6	-3.4	0.3	-0.4	541.1*	0.3
CSCC[C@H](NC(=O)CC(C)(C)C)c1nc2ccccc2[nH]1	0.5	-0.4	5.0	-0.4	-1.9	422.4*	0.6
O=C(COC(=O)c1cccc(Br)c1)Nc1ccc2[nH]c(=O)[nH]c2c1	.	.	.	.	.	510.1*	-0.1
COC(=O)CCC(=O)OC1(C)C(=O)C=C2C=C(C3CC3)N(Cc3ccc4c(c3)OCO4)C=C2C1=O (centres undefined)	.	.	-23.1	.	.	880.8*	0.2
O=C(Nc1cc([N+](=O)[O-])ccc1O)c1cccc([N+](=O)[O-])c1	8.4	3.4	-1.2	-2.6	-2.9	16.3	.
Cc1nc2c(-c3ccc(F)cc3)cnn2c2c1CCC2	31.5	-2.4	29.3	-1.4	-3.4	582.5*	-0.3
O=C(CN1c2ccccc2Sc2ccccc21)N/N=C/c1ccc(Cl)cc1	.	-6.6	-16.3	-2.5	-4.3	7.3	.
C/C=C/C(=O)N1c2ccc(C)cc2C(C)=CC1(C)C	.	-6.5	13.0	-3.3	-3.2	962.0*	0.5
COc1cc(S(=O)(=O)N2CCN(c3ccccc3)CC2)ccc1Cl	-9.1	-2.9	-8.6	-1.1	-1.5	-7.0	.
COc1ccc(C2C(C(=O)Nc3cc(OC)c(OC)c(OC)c3)c3ccccc3C(=O)N2C)cc1 (centres undefined)	12.5	-33.2	-4.7	-2.1	-0.7	465.2*	0.0
Cc1cc(/C=N/NC(=O)c2ccsc2)c(C)n1-c1cnccn1	16.9	-2.9	16.9	-7.6	-5.7	555.2*	0.2
O=C(NCc1cccnc1)Nc1ccccc1	17.1	-1.6	17.0	-0.7	-3.0	563.6*	0.2
CCc1nnc(NC(=O)CCC(=O)Nc2ccc(OC)cc2OC)s1	24.4	-13.6	10.1	-2.9	-2.2	203.3	.
